Assay results taken from ChEMBL document CHEMBL4325889, “Natural products hybrids: 3,5,4'-Trimethoxystilbene-5,6,7-trimethoxyflavone chimeric analogs as potential cytotoxic agents against diverse human cancer cells” (Eur J Med Chem, 2019).

What was measured:
Format in all cases: functional
CCRF-CEM = assay: Growth inhibition of human CCRF-CEM cells at 10 uM after 48 hrs by SRB assay relative to control; settings: read-out: GI
In short: (§1)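 Screened at the National Cancer Institute by the standard NCI protocol using the sulforhodamine B assay, which measures cellular protein. Single dose of 10 µM. Result is percent growth inhibition; values above 100% mean cell number fell below the initial population. Values are the average of duplicates.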

HL-60(TB) = assay: Growth inhibition of human HL-60(TB) cells at 10 uM after 48 hrs by SRB assay relative to control; settings: HL-60, 48 h, read-out: GI
In short: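 Run at NCI under its standard single-dose protocol against a leukemia cell panel. Cells were exposed to 10 µM; growth was read by sulforhodamine B staining of cellular protein and expressed as % growth inhibition versus untreated control. Values above 100% mean the cell population fell below the starting count (cytocidal). Each value is the average of duplicates.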

K562 = assay: Growth inhibition of human K562 cells at 10 uM after 48 hrs by SRB assay relative to control; settings: K562, 48 h, read-out: GI; in short: as §1
MOLT-4 = assay: Growth inhibition of human MOLT4 cells at 10 uM after 48 hrs by SRB assay relative to control; settings: MOLT-4, 48 h, read-out: GI; in short: as §1
RPMI-8226 = assay: Growth inhibition of human RPMI8226 cells at 10 uM after 48 hrs by SRB assay relative to control; settings: RPMI-8226, 48 h, read-out: GI; in short: as §1
HOP-62 = assay: Growth inhibition of human HOP62 cells at 10 uM after 48 hrs by SRB assay relative to control; settings: HOP-62, 48 h, read-out: GI; in short: as §1
NCI-H226 = assay: Growth inhibition of human NCI-H226 cells at 10 uM after 48 hrs by SRB assay relative to control; settings: NCI-H226, 48 h, read-out: GI; in short: as §1
NCI-H23 = assay: Growth inhibition of human NCI-H23 cells at 10 uM after 48 hrs by SRB assay relative to control; settings: NCI-H23, 48 h, read-out: GI; in short: as §1
NCI-H460 = assay: Growth inhibition of human NCI-H460 cells at 10 uM after 48 hrs by SRB assay relative to control; settings: NCI-H460, 48 h, read-out: GI; in short: as §1
NCI-H522 = assay: Growth inhibition of human NCI-H522 cells at 10 uM after 48 hrs by SRB assay relative to control; settings: NCI-H522, 48 h, read-out: GI; in short: as §1
HCT-15 = assay: Growth inhibition of human HCT15 cells at 10 uM after 48 hrs by SRB assay relative to control; settings: HCT-15, 48 h, read-out: GI; in short: as §1
HT-29 = assay: Growth inhibition of human HT-29 cells at 10 uM after 48 hrs by SRB assay relative to control; settings: HT-29, 48 h, read-out: GI; in short: as §1
SW-620 = assay: Growth inhibition of human SW620 cells at 10 uM after 48 hrs by SRB assay relative to control; settings: SW-620, 48 h, read-out: GI
In short: (§2)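 NCI screen against its human cancer cell line panel by the standard NCI protocol, SRB protein stain. Single dose of 10 μM. Percent growth inhibition versus control; values above 100% mean the cell population fell below the starting number. Each value is the mean of duplicates.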

SF-295 = assay: Growth inhibition of human SF295 cells at 10 uM after 48 hrs by SRB assay relative to control; settings: SF-295, 48 h, read-out: GI; in short: as §1
SF-539 = assay: Growth inhibition of human SF539 cells at 10 uM after 48 hrs by SRB assay relative to control; settings: SF-539, 48 h, read-out: GI; in short: as §1
SNB-19 = assay: Growth inhibition of human SNB19 cells at 10 uM after 48 hrs by SRB assay relative to control; settings: SNB-19, 48 h, read-out: GI; in short: as §2
SNB-75 = assay: Growth inhibition of human SNB75 cells at 10 uM after 48 hrs by SRB assay relative to control; settings: SNB-75, 48 h, read-out: GI; in short: as §2
Malme-3M = assay: Growth inhibition of human MALME-3M cells at 10 uM after 48 hrs by SRB assay relative to control; settings: read-out: GI; in short: as §1
MDA-MB-435 = assay: Growth inhibition of human MDA-MB-435 cells at 10 uM after 48 hrs by SRB assay relative to control; settings: MDA-MB-435, 48 h, read-out: GI; in short: as §1
SK-MEL-28 = assay: Growth inhibition of human SK-MEL-28 cells at 10 uM after 48 hrs by SRB assay relative to control; settings: SK-MEL-28, 48 h, read-out: GI; in short: as §1
SK-MEL-5 = assay: Growth inhibition of human SK-MEL-5 cells at 10 uM after 48 hrs by SRB assay relative to control; settings: SK-MEL-5, 48 h, read-out: GI; in short: as §1
IGROV-1 = assay: Growth inhibition of human IGROV1 cells at 10 uM after 48 hrs by SRB assay relative to control; settings: IGROV-1, 48 h, read-out: GI; in short: as §1
OVCAR-5 = assay: Growth inhibition of human OVCAR5 cells at 10 uM after 48 hrs by SRB assay relative to control; settings: OVCAR-5, 48 h, read-out: GI; in short: as §1
OVCAR-8 = assay: Growth inhibition of human OVCAR8 cells at 10 uM after 48 hrs by SRB assay relative to control; settings: OVCAR-8, 48 h, read-out: GI; in short: as §1
786-0 = assay: Growth inhibition of human 786-0 cells at 10 uM after 48 hrs by SRB assay relative to control; settings: 786-0, 48 h, read-out: GI; in short: as §1
ACHN = assay: Growth inhibition of human ACHN cells at 10 uM after 48 hrs by SRB assay relative to control; settings: read-out: GI; in short: as §1
RXF 393 = assay: Growth inhibition of human RXF393 cells at 10 uM after 48 hrs by SRB assay relative to control; settings: RXF 393, 48 h, read-out: GI; in short: as §1
SN12C = assay: Growth inhibition of human SN12C cells at 10 uM after 48 hrs by SRB assay relative to control; settings: read-out: GI; in short: as §1
TK-10 = assay: Growth inhibition of human TK10 cells at 10 uM after 48 hrs by SRB assay relative to control; settings: TK-10, 48 h, read-out: GI; in short: as §2
PC-3 = assay: Growth inhibition of human PC3 cells at 10 uM after 48 hrs by SRB assay relative to control; settings: PC-3, 48 h, read-out: GI; in short: as §1
DU-145 = assay: Growth inhibition of human DU145 cells at 10 uM after 48 hrs by SRB assay relative to control; settings: DU-145, 48 h, read-out: GI; in short: as §1
BT-549 = assay: Growth inhibition of human BT549 cells at 10 uM after 48 hrs by SRB assay relative to control; settings: BT-549, 48 h, read-out: GI; in short: as §1
MDA-MB-468 = assay: Growth inhibition of human MDA-MB-468 cells at 10 uM after 48 hrs by SRB assay relative to control; settings: MDA-MB-468, 48 h, read-out: GI; in short: as §1

Work on `COc1cc(NC(=O)c2cccc(-c3cc(=O)c4c(OC)c(OC)c(OC)cc4o3)c2)cc(OC)c1OC` yielded an inhibition of growth at 10 µM (CCRF-CEM) of 68.7%, an inhibition of growth at 10 µM (HL-60(TB)) of 64% and an inhibition of growth at 10 µM (K562) of 72.4%. For the same compound, the inhibition of growth at 10 µM (MOLT-4) was 89.6%, the inhibition of growth at 10 µM (RPMI-8226) was 99.7% and the inhibition of growth at 10 µM (HOP-62) was 62.5%. For the same compound, the inhibition of growth at 10 µM (NCI-H226) was 41.5%, the inhibition of growth at 10 µM (NCI-H23) was 51.2% and the inhibition of growth at 10 µM (NCI-H460) was 70%. The inhibition of growth at 10 µM (NCI-H522) was 65.3%, the inhibition of growth at 10 µM (HCT-15) was 59.3% and the inhibition of growth at 10 µM (HT-29) was 69%. It also gave an inhibition of growth at 10 µM (SW-620) of 33%, an inhibition of growth at 10 µM (SF-295) of 55% and an inhibition of growth at 10 µM (SF-539) of 47.4%. The inhibition of growth at 10 µM (SNB-19) was 43.7%, the inhibition of growth at 10 µM (SNB-75) was 25.3% and the inhibition of growth at 10 µM (Malme-3M) was 43.6%. For the same compound, the inhibition of growth at 10 µM (MDA-MB-435) was 93.6%, the inhibition of growth at 10 µM (SK-MEL-28) was 36.5% and the inhibition of growth at 10 µM (SK-MEL-5) was 91.7%. It also gave an inhibition of growth at 10 µM (IGROV-1) of 48.2%, an inhibition of growth at 10 µM (OVCAR-5) of 14% and an inhibition of growth at 10 µM (OVCAR-8) of 69.1%. It also gave an inhibition of growth at 10 µM (786-0) of 68.2%, an inhibition of growth at 10 µM (ACHN) of 43.3% and an inhibition of growth at 10 µM (RXF 393) of 46.8%. It also gave an inhibition of growth at 10 µM (SN12C) of 54.1%, an inhibition of growth at 10 µM (TK-10) of 30.6% and an inhibition of growth at 10 µM (PC-3) of 47.6%. It also gave an inhibition of growth at 10 µM (DU-145) of 45.7%, an inhibition of growth at 10 µM (BT-549) of 73% and an inhibition of growth at 10 µM (MDA-MB-468) of 52.6%.
With `COc1cc2oc(-c3cccc(C(=O)Nc4ccccc4)c3)cc(=O)c2c(O)c1OC` the inhibition of growth at 10 µM (CCRF-CEM) was -0.19%, the inhibition of growth at 10 µM (HL-60(TB)) was 7.3% and the inhibition of growth at 10 µM (K562) was 2.93%. The inhibition of growth at 10 µM (MOLT-4) was 0.26%, the inhibition of growth at 10 µM (RPMI-8226) was 16.5% and the inhibition of growth at 10 µM (HOP-62) was 91.1%. It also gave an inhibition of growth at 10 µM (NCI-H226) of 26.8%, an inhibition of growth at 10 µM (NCI-H23) of 13.1% and an inhibition of growth at 10 µM (NCI-H460) of 66.3%. For the same compound, the inhibition of growth at 10 µM (NCI-H522) was 8.74%, the inhibition of growth at 10 µM (HCT-15) was 7.23% and the inhibition of growth at 10 µM (HT-29) was 45.9%. For the same compound, the inhibition of growth at 10 µM (SW-620) was 5.67%, the inhibition of growth at 10 µM (SF-295) was 30% and the inhibition of growth at 10 µM (SF-539) was 80.6%. The inhibition of growth at 10 µM (SNB-19) was 42.3%, the inhibition of growth at 10 µM (SNB-75) was 78.2% and the inhibition of growth at 10 µM (Malme-3M) was 35.5%. It also gave an inhibition of growth at 10 µM (MDA-MB-435) of 41.7%, an inhibition of growth at 10 µM (SK-MEL-28) of 12.6% and an inhibition of growth at 10 µM (SK-MEL-5) of 28.3%. It also gave an inhibition of growth at 10 µM (IGROV-1) of 14.6%, an inhibition of growth at 10 µM (OVCAR-5) of 5.59% and an inhibition of growth at 10 µM (OVCAR-8) of 84.6%. The inhibition of growth at 10 µM (786-0) was 68.5%, the inhibition of growth at 10 µM (ACHN) was 42% and the inhibition of growth at 10 µM (RXF 393) was 43.5%. For the same compound, the inhibition of growth at 10 µM (SN12C) was 25.2%, the inhibition of growth at 10 µM (TK-10) was 39.2% and the inhibition of growth at 10 µM (PC-3) was 29%. The inhibition of growth at 10 µM (DU-145) was 34.4%, the inhibition of growth at 10 µM (BT-549) was 39.9% and the inhibition of growth at 10 µM (MDA-MB-468) was 30.6%.
